H9c2 TAG inh – triacylglycerol accumulation inhibition | H9c2 cells, Nile Red lipid (TAG) fluorescence; cells loaded with 200 µM oleic acid | inhibition, % at 12.5 µM | actives 0.66% (n = 230,000);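 active = pattern-corrected inhibition of lipid staining of at least 50% with the nuclear-stain viability signal not falling by more than 50%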
Hep lipid drop – hepatic lipid droplet formation modulation | AML12 mouse hepatocytes, oleate lipid droplets, BODIPY imaging | inhibition, % at 6.5 µM | actives 0.4% (n = 240,000) | AID 1656;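 active = lipid droplet intensity inhibited by at least 50%, with more than 500 cells counted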
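Assay system: AML12 mouse liver cells | Compound dosing: One dose, 6.5 µM compound | Read-out basis: Droplet intensity reduction, % inhibition | Measured by: Fluorescence imaging, 20x objective, two fields per well | Schedule: Overnight treatment with compound plus oleate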
STAT1 inh – reduces IFN-gamma driven STAT1 reporter signal; NIH 3T3 STAT1-luciferase reporter, luminescence; inhibition, % at 5.5 µM; actives 0.35% (n = 200,000);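 active = inhibition above a set limit, the mean inhibition across all tested compounds plus 3 SD, cut at about 34% in these data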
Platelet DG rel – platelet dense granule release activity. human platelet-rich plasma, SFLLRN dense granule ATP release, luminescence. inhibition, %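 (compounds screened at 7.5 µM in platelet-rich plasma)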. actives 0.22% (n = 300,000);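 active = mean replicate score, as percent of positive control, at or above 50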
STAT3 inh – inhibitors of IL-6 induced STAT3 signaling. U3A cells, IL-6 STAT3-luciferase reporter, luminescence; host cell line lacks STAT1. inhibition, % at 5.5 µM. actives 0.89% (n = 190,000);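 active = inhibition above the mean inhibition across all screened compounds plus 3 SD, cut at about 44% in these data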
PPC-1+TRAIL kill – PPC-1 cancer cell killing with TRAIL present. PPC-1 cells + TRAIL, ATPLite viability luminescence. cell killing (% activity), % at 4 µM or 5 µM. actives 0.41% (n = 220,000). AID 1443;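 active = cell killing above 50% in the first pass at 4 µM, then a duplicate retest at 5 µM averaging 50% or more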
PPC-1 tox – PPC-1 cell cytotoxicity | shares compounds with PPC-1+TRAIL kill | PPC-1 viability, ATPlite luminescence, overnight | cytotoxicity, % at 5 µM | actives 50% (n = 1,200);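 active = reconfirmed compounds whose average cytotoxicity reaches 50% or more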
Of the large screens only hits and unclear results are named; the others gave an inactive call (follow-up assays come after a bar, where shown). This is a sample that favours compounds with a hit; in the whole collection about 1.5% have one here.

CC1C2NC(=O)N(Cc3ccccc3)C1(C)Oc1ccccc12 (stereo unspecified)	none | PPC-1 tox inactive
O=C(CCS(=O)(=O)c1ccccc1)Nc1ccc(-c2nc3ccccc3s2)cc1	PPC-1+TRAIL kill 54.1 | PPC-1 tox inactive
Cc1cc(C)nc(NC(N)=NCCc2ccccc2)n1	none (no result: Hep lipid drop, STAT1 inh, Platelet DG rel, STAT3 inh, PPC-1+TRAIL kill)
O=C(Nc1nc2ccc([N+](=O)[O-])cc2s1)c1ccco1	none (no result: H9c2 TAG inh) | PPC-1 tox inactive
Cc1ccccc1NC(=O)Cc1cn(C)c2ccccc12	none | PPC-1 tox inactive
COCc1nnc(NC(=O)c2sc3ccccc3c2Cl)s1	none | PPC-1 tox inactive
C[C@@H]1CN([C@H](C)CO)C(=O)CCCn2nncc2CO[C@H]1CN(C)Cc1cccc(C(=O)O)c1	none (no result: Hep lipid drop, STAT1 inh, Platelet DG rel, STAT3 inh, PPC-1+TRAIL kill)
COc1cc(C(O)c2nc(-c3ccccc3OC)cs2)ccc1F (stereo unspecified)	none (no result: Hep lipid drop, STAT1 inh, Platelet DG rel, STAT3 inh, PPC-1+TRAIL kill)
Cc1ccc(/C=N/Nc2nnc(Cl)c3ccccc23)cc1	PPC-1+TRAIL kill 78 | PPC-1 tox 78
Cc1ccc(-c2nc(N/N=C/c3ccncc3)c3ccccc3n2)cc1	STAT1 inh 78, Platelet DG rel 109, STAT3 inh 90, PPC-1+TRAIL kill 98 (no result: H9c2 TAG inh) | PPC-1 tox 98
Cc1cccc(/C=N/Nc2nncc3ccccc23)c1	STAT1 inh 52, STAT3 inh 84, PPC-1+TRAIL kill 77 | PPC-1 tox 77
COc1cccc(/C=N/Nc2ccnc(=O)[nH]2)c1O	Platelet DG rel inconclusive (no result: H9c2 TAG inh, STAT1 inh, STAT3 inh, PPC-1+TRAIL kill)
CC(=O)Nc1ccc(NC(=O)CSc2nc3ccccc3nc2N2CCCCC2)cc1	none (no result: H9c2 TAG inh, STAT1 inh, STAT3 inh, PPC-1+TRAIL kill)
OCC1OC(n2cnc3c(NC4CCCCC4)ncnc32)C(O)C1O (stereo unspecified)	none (no result: H9c2 TAG inh, STAT3 inh)
CCOC(=O)c1cc2sccc2n1CC(=O)Nc1ccc(OC)c(OC)c1	none (no result: H9c2 TAG inh) | PPC-1 tox inactive
O=C1/C(=C/c2cccnc2)CC/C1=C\c1cccnc1	none
Cc1ccc(-c2cc(NC=O)c3ncc(-c4cnn(C)c4)n3c2)cc1	none (no result: Hep lipid drop, STAT1 inh, Platelet DG rel, STAT3 inh, PPC-1+TRAIL kill)
CCOc1ccc(-c2cc(C(=O)O)c3ccccc3n2)cc1	PPC-1+TRAIL kill 77.5 | PPC-1 tox 77.2
O=S(=O)(NC(=S)c1ccccc1)c1ccccc1	none (no result: Hep lipid drop, STAT1 inh, STAT3 inh, PPC-1+TRAIL kill)
CCOC(=O)Cc1csc(NC(=O)/C=C/c2ccc(OC)cc2)n1	PPC-1+TRAIL kill 56.2 | PPC-1 tox 56.5
O=C(Nc1ccc2cn[nH]c2c1)c1c(Cl)cccc1Cl	none (no result: H9c2 TAG inh)
CCOC(=O)Cc1csc(NC(=O)/C=C\c2ccccc2)n1	none
N#CC1=C(N)Oc2n[nH]c(-c3cccs3)c2C1c1ccoc1 (stereo unspecified)	none (no result: H9c2 TAG inh) | PPC-1 tox inactive
CC(C)n1ncc2c(C(=O)NCC(=O)Nc3ccccc3Br)cc(C3CC3)nc21	none (no result: Hep lipid drop, STAT1 inh, Platelet DG rel, STAT3 inh, PPC-1+TRAIL kill)
Cc1ccc(-c2cc(C(=O)NCc3ccc4c(c3)OCO4)no2)cc1	none (no result: H9c2 TAG inh)
CC[C@]12C(=O)N(C)C[C@H]([C@@H]3C(=O)N(C)C(=O)[C@@H]31)N2C(=O)c1ccccc1	none (no result: Hep lipid drop, STAT1 inh, Platelet DG rel, STAT3 inh, PPC-1+TRAIL kill)
COc1cc(N2CCCC2)c(OC)cc1/C=C(/C#N)c1ccc(Br)cc1	none (no result: H9c2 TAG inh)
Fc1ccccc1/C=N/Nc1nc(-c2ccccn2)nc2ccccc12	PPC-1+TRAIL kill 61 (no result: H9c2 TAG inh, STAT1 inh, STAT3 inh) | PPC-1 tox inactive
COc1ccc2nc3cc(Cl)ccc3c(C#N)c2c1	none (no result: STAT1 inh, STAT3 inh)
COc1ccc(C(=O)NC(=O)Nc2cc(C)ccn2)cc1	STAT1 inh 39, STAT3 inh 97, PPC-1+TRAIL kill 87 (no result: H9c2 TAG inh, Hep lipid drop) | PPC-1 tox 87
O=S(=O)(NCCCCCNS(=O)(=O)c1ccc(F)cc1)c1ccc(F)cc1	none | PPC-1 tox inactive
O=C1C(Cl)=C(Nc2ccc3cn[nH]c3c2)C(=O)c2ccccc21	PPC-1+TRAIL kill 75.7 (no result: H9c2 TAG inh, STAT1 inh, STAT3 inh) | PPC-1 tox 69.3
CCNC(=S)NNC(=O)c1cc(-c2cccc(C)c2)nc2ccccc12	PPC-1+TRAIL kill 66.3 (no result: H9c2 TAG inh, Hep lipid drop) | PPC-1 tox 64.7
COc1cccc(N=c2oc3ccc(OC)cc3cc2-c2nc3ccccc3[nH]2)c1	none | PPC-1 tox inactive
CN(C)S(=O)(=O)c1ccc(N)c([N+](=O)[O-])c1	none (no result: H9c2 TAG inh, STAT1 inh, STAT3 inh)
O=S1(=O)N=C(Nc2nc3c(s2)CCCC3)c2ccccc21	PPC-1+TRAIL kill 60.4 (no result: Platelet DG rel) | PPC-1 tox 59.5

Source: PubChem BioAssay
